Converted amounts (≈) assume the structure as drawn. The source made the active and inactive calls. The calls are words filed in the database; no cut-off is given here.
Columns and labels:
[1] = test system: Staphylococcus epidermidis; test: Antibacterial activity against Staphylococcus epidermidis H 6966/08 incubated for 24 hrs under dark condition by microdilution broth assay; type: functional; conditions: H 6966/08, 24 h
How it was run: (§1)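 Broth microdilution per M07-A07, modified, in Mueller-Hinton broth adjusted to pH 7.4 (±0.2). Inoculum is prepared in sterile water to McFarland 0.5 (1.5 × 10⁸ CFU/mL). Plates are incubated in the dark at 35 °C in humid air. MIC is read after 24 and 48 h as at least 95% growth reduction versus control (IC₉₅).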

[2] = test system: Mycobacterium avium; test: Antimycobacterial activity against Mycobacterium avium 330/88 measured after 14 days by micromethod; type: functional; conditions: 330/88, 336 h
[3] = test system: Enterococcus; test: Antibacterial activity against Enterococcus sp. J 14365/08 incubated for 24 hrs under dark condition by microdilution broth assay; conditions: J 14365/08, 24 h
[4] = Solubility of the compound in Sula's semisynthetic medium up to 1 mM; type: physicochemical
[5] = test system: Mycobacterium avium; test: Antimycobacterial activity against Mycobacterium avium 330/88 measured after 21 days by micromethod; type: functional; conditions: 330/88, 504 h
[6] = test system: Klebsiella pneumoniae; test: Antibacterial activity against Klebsiella pneumoniae D 11750/08 up to 500 uM incubated for 24 to 48 hrs under dark condition by microdilution broth assay; type: functional; how it was run: as §1
[7] = test system: Pichia kudriavzevii; test: Antifungal activity against Candida krusei E28 after 24 to 48 hrs hrs by microdilution broth assay; type: functional
How it was run: (§2)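 Broth microdilution per CLSI M27-A3 and M38-A2 in RPMI 1640 with glutamine, buffered to pH 7.0 with MOPS. Compounds are diluted in DMSO. Final inoculum is 5 × 10³ CFU/mL for yeasts and 0.5–5 × 10⁴ CFU/mL for moulds. Plates are incubated in the dark at 35 °C in humid air and read visually and/or at 540 nm after 24 and 48 h. MIC is ≥80% growth reduction (IC₈₀) for yeasts and ≥50% (IC₅₀) for filamentous fungi.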

[8] = test system: Mycobacterium tuberculosis; test: Antimycobacterial activity against Mycobacterium tuberculosis H37Rv 331/88 measured after 21 days by micromethod; type: functional; conditions: H37Rv 331/88, 504 h
[9] = test system: Escherichia coli; test: Antibacterial activity against Escherichia coli CCM 4517 incubated for 24 hrs under dark condition by microdilution broth assay; type: functional; conditions: CCM 4517, 24 h; how it was run: as §1
[10] = test system: Mycobacterium kansasii; test: Antimycobacterial activity against Mycobacterium kansasii isolate 6509/96 after 14 days by micromethod; type: functional; conditions: isolate 6509/96, 336 h
[11] = test system: Mycobacterium kansasii; test: Antimycobacterial activity against Mycobacterium kansasii isolate 235/80 after 14 days by micromethod; type: functional; conditions: isolate 235/80, 336 h
[12] = test system: Mycobacterium kansasii; test: Antimycobacterial activity against Mycobacterium kansasii isolate 6509/96 after 7 days by micromethod; type: functional; conditions: isolate 6509/96, 168 h
[13] = test system: Pseudomonas aeruginosa; test: Antibacterial activity against Pseudomonas aeruginosa CCM 1961 up to 500 uM incubated for 24 to 48 hrs under dark condition by microdilution broth assay; type: functional; how it was run: as §1
[14] = test system: Lichtheimia corymbifera; test: Antifungal activity against Absidia corymbifera 272 after 24 to 48 hrs hrs by microdilution broth assay; type: functional; how it was run: as §2
[15] = test system: Staphylococcus aureus; test: Antibacterial activity against Staphylococcus aureus CCM 4516/08 incubated for 48 hrs under dark condition by microdilution broth assay; type: functional; conditions: CCM 4516/08, 48 h; how it was run: as §1
[16] = test system: Mycobacterium kansasii; test: Antimycobacterial activity against Mycobacterium kansasii isolate 235/80 after 21 days by micromethod; type: functional; conditions: isolate 235/80, 504 h
[17] = test system: Staphylococcus aureus; test: Antibacterial activity against Staphylococcus aureus CCM 4516/08 incubated for 24 hrs under dark condition by microdilution broth assay; type: functional; conditions: CCM 4516/08, 24 h; how it was run: as §1
[18] = test system: Escherichia coli; test: Antibacterial activity against Escherichia coli CCM 4517 incubated for 48 hrs under dark condition by microdilution broth assay; type: functional; conditions: CCM 4517, 48 h; how it was run: as §1
[19] = test system: Mycobacterium kansasii; test: Antimycobacterial activity against Mycobacterium kansasii isolate 6509/96 after 21 days by micromethod; type: functional; conditions: isolate 6509/96, 504 h
[20] = test system: Mycobacterium kansasii; test: Antimycobacterial activity against Mycobacterium kansasii isolate 235/80 after 7 days by micromethod; type: functional; conditions: isolate 235/80, 168 h
[21] = test system: Staphylococcus epidermidis; test: Antibacterial activity against Staphylococcus epidermidis H 6966/08 incubated for 48 hrs under dark condition by microdilution broth assay; type: functional; conditions: H 6966/08, 48 h; how it was run: as §1
[22] = test system: Enterococcus; test: Antibacterial activity against Enterococcus sp. J 14365/08 incubated for 48 hrs under dark condition by microdilution broth assay; conditions: J 14365/08, 48 h
[23] = test system: Staphylococcus aureus; test: Antibacterial activity against methicillin-resistant Staphylococcus aureus H 5996/08 incubated for 24 hrs under dark condition by microdilution broth assay; type: functional; conditions: H 5996/08, 24 h
How it was run: (§3)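 Microdilution broth method modified per M07-A07, in Mueller-Hinton broth adjusted to pH 7.4 (±0.2). Inoculum made in sterile water to 0.5 McFarland (1.5 × 10⁸ CFU/mL). Plates incubated in the dark at 35 °C in a humid atmosphere, with reads at 24 and 48 h. MIC taken as at least 95% growth reduction (IC₉₅) versus control.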

[24] = test system: Klebsiella pneumoniae; test: Antibacterial activity against ESBL positive Klebsiella pneumoniae J 14368/08 up to 500 uM incubated for 24 to 48 hrs under dark condition by microdilution broth assay; type: functional; how it was run: as §1
[25] = test system: Staphylococcus aureus; test: Antibacterial activity against methicillin-resistant Staphylococcus aureus H 5996/08 incubated for 48 hrs under dark condition by microdilution broth assay; type: functional; conditions: H 5996/08, 48 h; how it was run: as §3
[26] = test system: Mycobacterium tuberculosis; test: Antimycobacterial activity against Mycobacterium tuberculosis H37Rv 331/88 measured after 14 days by micromethod; type: functional; conditions: H37Rv 331/88, 336 h

SMILES | MIC95 [1] [µM] | MIC [2] [µM] | MIC95 [3] [µM] | solubility [4] | MIC [5] [µM] | Activity [6] | Activity [7] | MIC [8] [µM] | MIC95 [9] [µM] | MIC [10] [µM] | MIC [11] [µM] | MIC [12] [µM] | Activity [13] | Activity [14] | MIC95 [15] [µM] | MIC [16] [µM] | MIC [19] [µM] | MIC [20] [µM] | Activity [24] | MIC [26] [µM] | other results
O=C(CN1C(=O)/C(=C/c2cc(Cl)ccc2O)SC1=S)Nc1ccc(Cl)cc1 | 250 (≈ 110 µg/mL) | 250 (≈ 110 µg/mL) | > 250 | Insoluble | 250 (≈ 110 µg/mL) | inactive | inactive | 32 (≈ 14.1 µg/mL) | > 250 | 250 (≈ 110 µg/mL) | 125 (≈ 54.9 µg/mL) | 125 (≈ 54.9 µg/mL) | inactive | inactive | > 250 | 250 (≈ 110 µg/mL) | 250 (≈ 110 µg/mL) | 125 (≈ 54.9 µg/mL) | inactive | 16 (≈ 7.03 µg/mL) | MIC95 [17]: 250 µM (≈ 110 µg/mL); MIC95 [18]: > 250 µM; MIC95 [21]: > 250 µM; MIC95 [22]: > 250 µM; MIC95 [23]: 125 µM (≈ 54.9 µg/mL); MIC95 [25]: > 250 µM
O=C(O)CN1C(=O)CSC1=S [RHODANINE-3-ACETIC ACID] | – | 1000 (≈ 191 µg/mL) | – | – | 1000 (≈ 191 µg/mL) | – | – | 1000 (≈ 191 µg/mL) | – | 1000 (≈ 191 µg/mL) | 1000 (≈ 191 µg/mL) | 1000 (≈ 191 µg/mL) | – | – | – | 1000 (≈ 191 µg/mL) | 1000 (≈ 191 µg/mL) | 1000 (≈ 191 µg/mL) | – | 1000 (≈ 191 µg/mL) | –
COc1ccc(OC(=O)CN2C(=O)CSC2=S)cc1 | 500 (≈ 149 µg/mL) | 1000 (≈ 297 µg/mL) | 500 (≈ 149 µg/mL) | Soluble | 1000 (≈ 297 µg/mL) | inactive | inactive | 1000 (≈ 297 µg/mL) | > 500 | 1000 (≈ 297 µg/mL) | 1000 (≈ 297 µg/mL) | 1000 (≈ 297 µg/mL) | inactive | inactive | > 500 | 1000 (≈ 297 µg/mL) | 1000 (≈ 297 µg/mL) | 1000 (≈ 297 µg/mL) | inactive | 1000 (≈ 297 µg/mL) | MIC95 [17]: > 500 µM; MIC95 [18]: > 500 µM; MIC95 [21]: > 500 µM; MIC95 [22]: > 500 µM; MIC95 [23]: > 500 µM; MIC95 [25]: > 500 µM
O=C(CN1C(=O)CSC1=S)Nc1ccc(Cl)cc1 | 500 (≈ 150 µg/mL) | 1000 (≈ 301 µg/mL) | 500 (≈ 150 µg/mL) | Soluble | 1000 (≈ 301 µg/mL) | inactive | inactive | 62.5 (≈ 18.8 µg/mL) | > 500 | 250 (≈ 75.2 µg/mL) | 500 (≈ 150 µg/mL) | 125 (≈ 37.6 µg/mL) | inactive | inactive | > 500 | 500 (≈ 150 µg/mL) | 250 (≈ 75.2 µg/mL) | 250 (≈ 75.2 µg/mL) | inactive | 32 (≈ 9.63 µg/mL) | MIC95 [17]: > 500 µM; MIC95 [18]: > 500 µM; MIC95 [21]: > 500 µM; MIC95 [22]: > 500 µM; MIC95 [23]: > 500 µM; MIC95 [25]: > 500 µM
O=C(CN1C(=O)/C(=C/c2ccccc2O)SC1=S)Nc1ccc(Cl)cc1 | – | 62.5 (≈ 25.3 µg/mL) | – | Soluble | 125 (≈ 50.6 µg/mL) | inactive | inactive | 16 (≈ 6.48 µg/mL) | – | 125 (≈ 50.6 µg/mL) | 62.5 (≈ 25.3 µg/mL) | 62.5 (≈ 25.3 µg/mL) | inactive | inactive | – | 125 (≈ 50.6 µg/mL) | 125 (≈ 50.6 µg/mL) | 32 (≈ 13 µg/mL) | inactive | 8 (≈ 3.24 µg/mL) | –
Cc1ccc(OC(=O)CN2C(=O)CSC2=S)cc1 | – | 1000 (≈ 281 µg/mL) | – | Soluble | 1000 (≈ 281 µg/mL) | inactive | inactive | 1000 (≈ 281 µg/mL) | – | 1000 (≈ 281 µg/mL) | 1000 (≈ 281 µg/mL) | 1000 (≈ 281 µg/mL) | inactive | inactive | – | 1000 (≈ 281 µg/mL) | 1000 (≈ 281 µg/mL) | 1000 (≈ 281 µg/mL) | inactive | 1000 (≈ 281 µg/mL) | –

Reference: ChEMBL document CHEMBL3992547, “Antimicrobial activity of rhodanine-3-acetic acid derivatives” (Bioorg Med Chem, 2017)
